In ChEMBL document CHEMBL1145359, “Synthesis and anticonvulsant activity of 4-(2-(2,6-dimethylphenylamino)-2-oxoethylamino)-N-(substituted)butanamides: a pharmacophoric hybrid approach” (Bioorg Med Chem Lett, 2007):
The source made the active and inactive calls.

Columns and labels:
Mus musculus [1] = experiment: Anticonvulsant activity against maximal-electroshock-induced seizure in mouse at 100 mg/kg, ip after 0.5 hrs; format: functional, organism-based; design: dose 100 mg/kg
Procedure, shortened: (§1)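 Mice received the compound intraperitoneally at 30, 100 or 300 mg/kg and were challenged with maximal electroshock 0.5 h later, scoring prevention of seizure spread. The value recorded is the minimum dose protecting half or more of the mice. A dash means no activity up to 300 mg/kg. A vehicle-treated control group was included.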

Mus musculus [2] = experiment: Anticonvulsant activity against subcutaneous picrotoxin-induced seizure in mouse at 100 mg/kg, ip after 4 hrs; format: functional, organism-based; design: dose 100 mg/kg
Procedure, shortened: (§2)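 Mice given intraperitoneal doses of 30, 100 and 300 mg/kg, with a vehicle-only control, then challenged with subcutaneous picrotoxin. Protection assessed at 0.5 h and 4 h after dosing. Recorded value is the lowest dose protecting half or more of the animals; a dash means no activity at 300 mg/kg.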

Mus musculus [3] = experiment: Anticonvulsant activity against subcutaneous picrotoxin-induced seizure in mouse at 30 mg/kg, ip after 0.5 hrs; format: functional, organism-based; design: dose 30 mg/kg; procedure, shortened: as §2
Mus musculus [4] = experiment: Acute neurotoxicity in mouse at 100 mg/kg, ip after 0.5 hrs by rotarod test; format: toxicity, organism-based; design: dose 100 mg/kg, route intraperitoneal; settings: in vivo
Procedure, shortened: (§3)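 Mice dosed intraperitoneally at 30, 100 and 300 mg/kg; motor impairment scored at 0.5 h and 4 h after dosing. The value recorded is the minimum dose at which the effect appeared in half or more of the mice. A dash means no effect at the top dose of 300 mg/kg. A vehicle-treated control group was included.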

Mus musculus [5] = experiment: Acute neurotoxicity in mouse at 300 mg/kg, ip after 4 hrs by rotarod test; format: toxicity, organism-based; design: dose 300 mg/kg, route intraperitoneal; settings: in vivo; procedure, shortened: as §3
Mus musculus [6] = experiment: Anticonvulsant activity against subcutaneous pentylenetetrazole-induced seizure in mouse at 30 mg/kg, ip after 0.5 hrs; format: functional, organism-based; design: dose 30 mg/kg
Procedure, shortened: (§4)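 Mice dosed intraperitoneally at 30, 100 and 300 mg/kg, with a vehicle-treated control, then challenged with subcutaneous pentylenetetrazole to detect elevation of seizure threshold. Read 0.5 h after dosing.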

Mus musculus [7] = experiment: Acute neurotoxicity in mouse at 100 mg/kg, ip after 4 hrs by rotarod test; format: toxicity, organism-based; design: dose 100 mg/kg, route intraperitoneal; settings: in vivo; procedure, shortened: as §3
Mus musculus [8] = experiment: Anticonvulsant activity against subcutaneous pentylenetetrazole-induced seizure in mouse at 300 mg/kg, ip after 0.5 hrs; format: functional, organism-based; design: dose 300 mg/kg
Procedure, shortened: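 Intraperitoneal dosing in mice at 30, 100 or 300 mg/kg, followed 0.5 h later by a subcutaneous pentylenetetrazole challenge, scoring protection against seizures (a seizure-threshold test). The value recorded is the minimum dose active in half or more of the mice. A dash means no activity at 300 mg/kg. A vehicle-treated control group was included.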

Mus musculus [9] = experiment: Anticonvulsant activity against maximal-electroshock-induced seizure in mouse at 30 mg/kg, ip after 0.5 hrs; format: functional, organism-based; design: dose 30 mg/kg; procedure, shortened: as §1
Mus musculus [10] = experiment: Anticonvulsant activity against subcutaneous picrotoxin-induced seizure in mouse at 300 mg/kg, ip after 4 hrs; format: functional, organism-based; design: dose 300 mg/kg; procedure, shortened: as §2
Mus musculus [11] = experiment: Anticonvulsant activity against maximal-electroshock-induced seizure in mouse at 300 mg/kg, ip after 0.5 hrs; format: functional, organism-based; design: dose 300 mg/kg; procedure, shortened: as §1
Mus musculus [12] = experiment: Anticonvulsant activity against subcutaneous picrotoxin-induced seizure in mouse at 100 mg/kg, ip after 0.5 hrs; format: functional, organism-based; design: dose 100 mg/kg; procedure, shortened: as §2
Mus musculus [13] = experiment: Acute neurotoxicity in mouse at 300 mg/kg, ip after 0.5 hrs by rotarod test; format: toxicity, organism-based; design: dose 300 mg/kg, route intraperitoneal; settings: in vivo; procedure, shortened: as §3
Mus musculus [14] = experiment: Anticonvulsant activity against subcutaneous picrotoxin-induced seizure in mouse at 30 mg/kg, ip after 4 hrs; format: functional, organism-based; design: dose 30 mg/kg; procedure, shortened: as §2
Mus musculus [15] = experiment: Anticonvulsant activity against subcutaneous picrotoxin-induced seizure in mouse at 10 mg/kg, ip after 0.5 hrs; format: functional, organism-based; design: dose 10 mg/kg
Mus musculus [16] = experiment: Anticonvulsant activity against subcutaneous pentylenetetrazole-induced seizure in mouse at 100 mg/kg, ip after 0.5 hrs; format: functional, organism-based; design: dose 100 mg/kg; procedure, shortened: as §4

Compound | Activity (Mus musculus [1]) | Activity (Mus musculus [2]) | Activity (Mus musculus [3]) | Activity (Mus musculus [4]) | Activity (Mus musculus [5]) | Activity (Mus musculus [6]) | Activity (Mus musculus [7]) | Activity (Mus musculus [8]) | Activity (Mus musculus [9]) | Activity (Mus musculus [10]) | Activity (Mus musculus [11]) | Activity (Mus musculus [12]) | Activity (Mus musculus [13]) | Activity (Mus musculus [14]) | Activity (Mus musculus [15]) | Activity (Mus musculus [16])
CCC1(c2ccccc2)C(=O)NC(=O)NC1=O [PHENOBARBITAL] | Active | Active | Active | Active | Active | Active |  |  |  |  |  |  |  |  |  | 
O=C1NC(=O)C(c2ccccc2)(c2ccccc2)N1 [PHENYTOIN] |  |  |  | Active |  |  | Active | inactive | Active | inactive |  |  |  |  |  | 
Cc1cccc(C)c1NC(=O)CNCCCC(=O)N(c1ccccc1)c1ccccc1 |  |  |  |  | Not Active |  |  | inactive |  | Active | Active | Active | Active |  |  | 
Cc1cccc(C)c1NC(=O)CNCCCC(=O)N1CCCCC1 | Active |  |  | Active | Active |  |  | inactive |  | inactive |  | Active |  |  |  | 
Cc1cccc(C)c1NC(=O)CNCCCC(=O)N1CCN(c2cccc(C(F)(F)F)c2)CC1 |  | Active | Active |  | Not Active |  |  | inactive |  |  | inactive |  | Not Active |  |  | 
CCCCN(CCCC)C(=O)CCCNCC(=O)Nc1c(C)cccc1C | Active | Active | Active |  | Not Active |  |  | inactive |  |  |  |  | Active |  |  | 
Cc1cccc(C)c1NC(=O)CNCCCC(=O)N(C)C |  | Active |  |  | Active |  |  | inactive |  |  | inactive | Active | Not Active |  |  | 
Cc1cccc(C)c1NC(=O)CNCCCC(=O)Nc1ccccc1Br | Active |  | Active |  | Active |  |  | inactive |  |  |  |  | Active | Active |  | 
Cc1cccc(C)c1NC(=O)CNCCCC(=O)N1CCC(C)CC1 |  | Active |  | Active |  |  | Active | inactive |  |  | inactive | Active |  |  |  | 
Cc1cccc(C)c1NC(=O)CNCCCC(=O)O | Active | Active | Active |  | Not Active |  |  | inactive |  |  |  |  | Active |  |  | 
Cc1cccc(C)c1NC(=O)CCCNCC(=O)Nc1c(C)cccc1C | Active |  |  |  | Not Active | Active |  |  |  |  |  |  | Active | Active | Active | 
Cc1cccc(NC(=O)CCCNCC(=O)Nc2c(C)cccc2C)c1 |  | Active | Active |  | Not Active |  |  | inactive |  |  | inactive |  | Active |  |  | 
Cc1cccc(C)c1NC(=O)CNCCCC(=O)Nc1cccc(Cl)c1C | Active | Active |  |  | Not Active |  |  | inactive |  |  |  | Active | Active |  |  | 
CCC1(C)CC(=O)NC1=O (centres undefined) [ETHOSUXIMIDE] |  |  |  |  | Not Active |  |  |  |  | inactive | inactive |  | Not Active |  |  | Active
Cc1cccc(C)c1NC(=O)CNCCCC(=O)Nc1ccccc1 | Active |  |  |  | Active |  |  | inactive |  | inactive |  | Active | Active |  |  | 
Cc1ccc(NC(=O)CCCNCC(=O)Nc2c(C)cccc2C)c(C)c1 | Active | Active |  |  | Active |  |  | Active |  |  |  | Active | Active |  |  | 
